Results gathered from unrelated publications.
Observed: metabolic stability
Matrix: liver microsomes

SMILES | system | conditions | microsomal CLint [µL/min/mg]
CC1=C(C(N)=O)C(=O)/C(=C\c2cc(C)n(-c3ccccc3C(F)(F)F)c2C)N1 | mouse | 1 µM | 93
COc1cc2[nH]c(-c3cccc(Oc4ccccc4)c3)c(C(=O)OCCCN3CCOCC3)c(=O)c2cc1F | female CD-1 mouse | 19.8 µM, pH 7.4 | > 15
CCC(F)(F)c1nc2nc(C)cc(Nc3ccc(S(F)(F)(F)(F)F)cc3)n2n1 | mouse | 1 µM, pH 7.4 | < 10
FC(F)(F)c1ccccc1-c1nc(N2CCC(c3ccccn3)C2)c2ccccc2n1 (stereo not shown) | mouse | – | 688
CCOC(=O)C1=C(C)N/C(=C/c2cc(CC)n(-c3ccccc3C(F)(F)F)c2CC)C1=O | mouse | 1 µM | 143
CCN(CC)CCNC(=O)c1c(C)[nH]c(/C=C2\C(=O)Nc3ccc(F)cc32)c1C | mouse | 1 µM, pH 7.4 | 54
Cc1cc(Nc2ccc(S(F)(F)(F)(F)F)cc2)n2nc(C(F)(F)F)nc2n1 | mouse | 1 µM, pH 7.4 | < 10
Cc1cc(Nc2ccc(C(F)(F)F)cc2)c2ccccc2n1 | mouse | – | 98
CCOc1ccc2ccc(=O)oc2c1 | mouse | 1 µM, pH 7.4 | 522
CCOC(=O)c1c(-c2cccc(Br)c2)[nH]c2cc(OC)c(F)cc2c1=O | female CD-1 mouse | 19.8 µM, pH 7.4 | < 4
COc1ccc(Nc2nc(-c3ccccn3)nc3ccccc23)cc1 | mouse | – | 158
Clc1ccc(COc2cncc(-c3cnn(C4CCNCC4)c3)c2)c(Cl)c1 | mouse | – | 28.9
c1ccc(C2CCN(c3nc(-c4ccco4)nc4ccccc34)C2)nc1 (stereo not shown) | mouse | – | 539
Cc1cc(Nc2ccc(S(F)(F)(F)(F)F)cc2)n2nc(C(C)(F)F)nc2n1 | mouse | 1 µM, pH 7.4 | < 10
Cc1cccc(N2CCN(c3nc(-c4ccccn4)nc4ccccc34)CC2)n1 | mouse | – | 513
O=C(Nc1ccc2c(c1)B(O)OC2)Nc1ccc(F)c(C(F)(F)F)c1 | mouse | – | 34
O=C(C1CCSCC1)N1CC(=O)N2CCc3ccccc3[C@@H]2C1 | mouse | 0.1 µM, pH 7.4 | 324
c1ccc(C2CCN(c3nc(-c4cnn5cccnc45)nc4ccccc34)C2)nc1 (stereo not shown) | mouse | – | 153
CCOC(=O)c1c(-c2cccc(Cl)c2)[nH]c2cc(OC)ccc2c1=O | female CD-1 mouse | 19.8 µM, pH 7.4 | > 15
